In brackets after ≈: the same amount, converted by molar mass. Activity calls are given as the source filed them. The rule behind the calls is not given here.
Experiments:
Candida albicans [1] = assay: Antifungal activity against Candida albicans ATCC 10231 assessed as growth inhibition at pH 7 incubated for 20 hrs in presence of 10% beef serum; type: functional; conditions: for MIC: ATCC 10231, 20 h, read-out: MIC100
Summary of the method: (§1)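 Agar dilution in Sabouraud dextrose agar at pH 5.6 or 7.0, with or without 10% beef serum. C. albicans and M. mucedo were incubated 20 h at 37°; A. niger and T. mentagrophytes 5 days at 28°. The value is the minimal µg/ml giving 100% inhibition. Steps were 1 µg/ml up to 10, 2 up to 20, then 10 up to 100 µg/ml maximum.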

Candida albicans [2] = assay: Antifungal activity against Candida albicans ATCC 10231 assessed as growth inhibition at pH 5.6 incubated for 20 hrs in absence of 10% beef serum; type: functional; conditions: for MIC: ATCC 10231, 20 h, read-out: MIC100; summary of the method: as §1
Candida albicans [3] = assay: Antifungal activity against Candida albicans ATCC 10231 assessed as growth inhibition at pH 5.6 incubated for 20 hrs in presence of 10% beef serum; type: functional; conditions: for MIC: ATCC 10231, 20 h, read-out: MIC100; summary of the method: as §1
Candida albicans [4] = assay: Antifungal activity against Candida albicans ATCC 10231 assessed as growth inhibition at pH 7 incubated for 20 hrs in absence of 10% beef serum; type: functional; conditions: for MIC: ATCC 10231, 20 h, read-out: MIC100; summary of the method: as §1
Aspergillus niger [5] = assay: Antifungal activity against Aspergillus niger ATCC 1004 assessed as growth inhibition at pH 5.6 incubated for 5 days in absence of 10% beef serum; type: functional; conditions: for MIC: ATCC 1004, 120 h, read-out: MIC100; summary of the method: as §1
Aspergillus niger [6] = assay: Antifungal activity against Aspergillus niger ATCC 1004 assessed as growth inhibition at pH 5.6 incubated for 5 days in presence of 10% beef serum; type: functional; conditions: for MIC: ATCC 1004, 120 h, read-out: MIC100; summary of the method: as §1
Aspergillus niger [7] = assay: Antifungal activity against Aspergillus niger ATCC 1004 assessed as growth inhibition at pH 7 incubated for 5 days in absence of 10% beef serum; type: functional; conditions: for MIC: ATCC 1004, 120 h, read-out: MIC100; summary of the method: as §1
Aspergillus niger [8] = assay: Antifungal activity against Aspergillus niger ATCC 1004 assessed as growth inhibition at pH 7 incubated for 5 days in presence of 10% beef serum; type: functional; conditions: for MIC: ATCC 1004, 120 h, read-out: MIC100; summary of the method: as §1
Mucor mucedo [9] = assay: Antifungal activity against Mucor mucedo ATCC 7941 assessed as growth inhibition at pH 5.6 incubated for 20 hrs in absence of 10% beef serum; type: functional; conditions: for MIC: ATCC 7941, 20 h, read-out: MIC100; summary of the method: as §1
Mucor mucedo [10] = assay: Antifungal activity against Mucor mucedo ATCC 7941 assessed as growth inhibition at pH 5.6 incubated for 20 hrs in presence of 10% beef serum; type: functional; conditions: ATCC 7941, 20 h, read-out: MIC100; summary of the method: as §1
Mucor mucedo [11] = assay: Antifungal activity against Mucor mucedo ATCC 7941 assessed as growth inhibition at pH 7 incubated for 20 hrs in absence of 10% beef serum; type: functional; conditions: ATCC 7941, 20 h, read-out: MIC100; summary of the method: as §1
Mucor mucedo [12] = assay: Antifungal activity against Mucor mucedo ATCC 7941 assessed as growth inhibition at pH 7 incubated for 20 hrs in presence of 10% beef serum; type: functional; conditions: ATCC 7941, 20 h, read-out: MIC100; summary of the method: as §1
[13] = tested on: Trichophyton mentagrophytes; assay: Antifungal activity against Trichophyton mentagrophytes ATCC 9129 assessed as growth inhibition at pH 5.6 incubated for 5 days in absence of 10% beef serum; type: functional; conditions: for MIC: ATCC 9129, 120 h, read-out: MIC100; summary of the method: as §1
[14] = tested on: Trichophyton mentagrophytes; assay: Antifungal activity against Trichophyton mentagrophytes ATCC 9129 assessed as growth inhibition at pH 5.6 incubated for 5 days in presence of 10% beef serum; type: functional; conditions: ATCC 9129, 120 h, read-out: MIC100; summary of the method: as §1
[15] = tested on: Trichophyton mentagrophytes; assay: Antifungal activity against Trichophyton mentagrophytes ATCC 9129 assessed as growth inhibition at pH 7 incubated for 5 days in absence of 10% beef serum; type: functional; conditions: ATCC 9129, 120 h, read-out: MIC100; summary of the method: as §1
[16] = tested on: Trichophyton mentagrophytes; assay: Antifungal activity against Trichophyton mentagrophytes ATCC 9129 assessed as growth inhibition at pH 7 incubated for 5 days in presence of 10% beef serum; type: functional; conditions: ATCC 9129, 120 h, read-out: MIC100; summary of the method: as §1
Candida albicans [17] = assay: Antifungal activity against Candida albicans ATCC 10231 incubated for 20 hrs; type: functional, organism-based
Aspergillus niger [18] = assay: Antifungal activity against Aspergillus niger ATCC 1004 incubated for 5 days; type: functional, organism-based
Mucor mucedo [19] = assay: Antifungal activity against Mucor mucedo ATCC 7941 incubated for 20 hrs; type: functional, organism-based
[20] = tested on: Trichophyton mentagrophytes; assay: Antifungal activity against Trichophyton mentagrophytes ATCC 9129 incubated for 5 days; type: functional, organism-based

MIC (Candida albicans [1]) [µg/mL] | MIC (Candida albicans [2]) [µg/mL] | MIC (Candida albicans [3]) [µg/mL] | MIC (Candida albicans [4]) [µg/mL] | MIC (Aspergillus niger [5]) [µg/mL] | MIC (Aspergillus niger [6]) [µg/mL] | MIC (Aspergillus niger [7]) [µg/mL] | MIC (Aspergillus niger [8]) [µg/mL] | MIC (Mucor mucedo [9]) [µg/mL] | MIC (Mucor mucedo [10]) [µg/mL] | MIC (Mucor mucedo [11]) [µg/mL] | MIC (Mucor mucedo [12]) [µg/mL] | MIC [13] [µg/mL] | MIC [14] [µg/mL] | MIC [15] [µg/mL] | MIC [16] [µg/mL] | Structure (SMILES) | Activity (Candida albicans [17]) | Activity (Aspergillus niger [18]) | Activity (Mucor mucedo [19]) | Activity [20] | also measured
40 | 16 (≈ 72.4 µM) | 30 | 30 (≈ 136 µM) | 60 (≈ 271 µM) | 100 | 50 (≈ 226 µM) | 80 | 4 (≈ 18.1 µM) | 4 | 4 (≈ 18.1 µM) | 7 | < 1 | 4 | 3 (≈ 13.6 µM) | 8 | CCCCOC(=O)/C=C/CBr | – | – | – | – | –
– | – | – | – | – | – | – | – | – | – | – | – | – | – | – | – | C/C=C/C(=O)OCCCCC | inactive | inactive | inactive | inactive | –
– | – | – | – | – | – | – | – | – | – | – | – | – | – | – | – | COC/C=C/C(=O)OC | – | – | – | – | MIC100 (Mucor mucedo [9]): inactive; MIC100 [13]: inactive
– | – | – | – | – | – | – | – | – | – | – | – | – | – | – | – | C/C=C/C(=O)OCCCCCC | inactive | inactive | inactive | inactive | –
< 1 | < 1 | < 1 | < 1 | < 1 | < 1 | < 1 | < 1 | < 1 | < 1 | < 1 | < 1 | < 1 | < 1 | < 1 | < 1 | C[C@@H]1[C@H](O)[C@@H](C)/C=C/C=C/C=C/C=C/C=C/C=C/C=C/[C@H](O[C@@H]2O[C@H](C)[C@@H](O)[C@H](N)[C@@H]2O)C[C@@H]2O[C@](O)(C[C@@H](O)C[C@@H](O)[C@H](O)CC[C@@H](O)C[C@@H](O)CC(=O)O[C@H]1C)C[C@H](O)[C@H]2C(=O)O [AMPHOTERICIN B] | – | – | – | – | –
50 | 20 (≈ 85.1 µM) | 50 | 30 (≈ 128 µM) | 70 (≈ 298 µM) | – | 70 (≈ 298 µM) | – | 3 (≈ 12.8 µM) | 14 | 14 (≈ 59.5 µM) | 30 | < 1 | 4 | 2 (≈ 8.51 µM) | 10 | CCCCCOC(=O)/C=C/CBr | – | – | – | – | MIC100 (Aspergillus niger [6]): inactive; MIC100 (Aspergillus niger [8]): inactive
40 | 18 (≈ 86.9 µM) | 30 | 30 (≈ 145 µM) | 80 (≈ 386 µM) | 90 | 60 (≈ 290 µM) | 80 | 4 (≈ 19.3 µM) | 5 | 4 (≈ 19.3 µM) | 7 | < 1 | 3 | 3 (≈ 14.5 µM) | 7 | CCCOC(=O)/C=C/CBr | – | – | – | – | –
– | – | – | – | – | – | – | – | 60 (≈ 446 µM) | 80 | 80 (≈ 595 µM) | 90 | 4 (≈ 29.7 µM) | 40 | 60 (≈ 446 µM) | 60 | COC(=O)/C=C/CCl | – | – | – | – | MIC100 (Candida albicans [1]): inactive; MIC100 (Candida albicans [2]): inactive; MIC100 (Candida albicans [3]): inactive; MIC100 (Candida albicans [4]): inactive; MIC100 (Aspergillus niger [5]): inactive; MIC100 (Aspergillus niger [6]): inactive; MIC100 (Aspergillus niger [7]): inactive; MIC100 (Aspergillus niger [8]): inactive
– | – | – | – | – | – | – | – | – | – | – | – | – | – | – | – | C/C=C/C(=O)OCC | inactive | inactive | inactive | inactive | –
18 | 16 (≈ 70.8 µM) | 30 | 20 (≈ 88.5 µM) | 30 (≈ 133 µM) | 40 | 30 (≈ 133 µM) | 40 | 9 (≈ 39.8 µM) | 10 | 9 (≈ 39.8 µM) | 8 | < 1 | 3 | 2 (≈ 8.85 µM) | 4 | COC(=O)/C=C/CI | – | – | – | – | –
– | – | – | – | – | – | – | – | – | – | – | – | – | – | – | – | C/C=C/C(=O)OCCC | inactive | inactive | inactive | inactive | –

Reference: ChEMBL document CHEMBL3271984, “Antifungal activity of 4-substituted crotonic acid esters” (1976)
